Calls of active or inactive are those of the source. The rule behind the calls is not given here.

Series [1] concerns HeLa. The series is described as follows: Anti HIV activity against HIV1 NL4-3 in HeLa-CD4-LTR-beta-gal cells in MAGI-X4 assay. In kind it is functional, cell-based. The method, boiled down: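 MAGI-X4 assay in HeLa-CD4-LTR-β-gal cells infected with HIV-1 NL4-3. Detects blocks in replication up to and including Tat transactivation of the LTR. Triplicate determinations over serial ½log10 dilutions (six to nine concentrations). AZT served as positive control.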

In series [2] the target is T1, Human immunodeficiency virus type 1 integrase (Human immunodeficiency virus 1, UniProt Q7ZJM1). The series is described as follows: Inhibition of 3' processing step of wt HIV1 integrase.
The target of series [3] is T1, Human immunodeficiency virus type 1 integrase. The series is described as follows: Inhibition of strand transfer step of wt HIV1 integrase.
Series [4] relates to PBMC. The series can be described thus: Antiviral activity against HIV1 TEKI replication in PBMC at 1 uM. As to conditions: Homo sapiens. In kind it is functional, cell-based. The method, boiled down:
(§1)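 PBMC cell-based microtiter anti-HIV assay against clinical isolate HIV-1 TEKI (NSI phenotype) or HIV-1 NL4-3 (SI phenotype). Test materials were run in triplicate as serial ½log10 dilutions, six to nine concentrations, from a stated high concentration (200 μM or 1 μM). IC50 and IC90 were determined, with cell viability measured in parallel. AZT was the MOI-sensitive positive control.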

Series [5] relates to PBMC. The series is described as follows: Antiviral activity against HIV1 NL4-3 replication in PBMC at 1 uM. In kind it is functional, cell-based. To be noted: Homo sapiens, NL4-3, PBMC. The method in brief:
as §1

The nature of series [6]: Therapeutic index (TI=CC50/IC50) in HIV1 TEKI at 1 uM. Format: cell-based. As to conditions: PBMC infected with HIV-1 TEKI; read-out: Ratio CC50/IC50. The method in brief:
(§2)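 Therapeutic index was calculated as CC50/IC50 from the PBMC assay, using HIV-1 NL4-3 or HIV-1 TEKI. Cell viability gave CC50, and antiviral readout gave IC50. Triplicate serial ½log10 dilutions were used, with a high test concentration of 200 μM or 1 μM.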

Series [7] can be described thus: Therapeutic index (TI=CC50/IC50) in HIV1 NL4-3 at uM. In kind it is cell-based. As to conditions: PBMC infected with HIV-1 NL4-3; read-out: Ratio CC50/IC50. The method, boiled down: as §2
Series [8] has as its system PBMC. The series is described as follows: Antiviral activity against HIV1 TEKI replication in PBMC at 200 uM. Format: functional, cell-based. To be noted: Homo sapiens. The method in brief:
as §1

Series [9] concerns PBMC. The series can be described thus: Antiviral activity against HIV1 NL4-3 replication in PBMC at 200 uM. As to conditions: Homo sapiens, NL4-3, PBMC. In kind it is functional, cell-based. The method, boiled down:
as §1

The test system of series [10] is HeLa. The series can be described thus: Cytotoxicity against HeLa-CD4-LTR-beta-gal cells at 200 uM. Format: functional, cell-based. To be noted: Homo sapiens. The method, boiled down: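 Cytotoxicity was measured in HeLa-CD4-LTR-β-gal cells within the MAGI-X4 assay. Up to 200 μM was tested, in triplicate, as serial ½log10 dilutions.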
A short description of series [11]: in vitro. As to conditions: PBMC infected with HIV-1 NL4-3.
Series [12] can be described thus: in vitro. As to conditions: PBMC infected with HIV-1 TEKI.

T1 sequence (Q7ZJM1 whole entry): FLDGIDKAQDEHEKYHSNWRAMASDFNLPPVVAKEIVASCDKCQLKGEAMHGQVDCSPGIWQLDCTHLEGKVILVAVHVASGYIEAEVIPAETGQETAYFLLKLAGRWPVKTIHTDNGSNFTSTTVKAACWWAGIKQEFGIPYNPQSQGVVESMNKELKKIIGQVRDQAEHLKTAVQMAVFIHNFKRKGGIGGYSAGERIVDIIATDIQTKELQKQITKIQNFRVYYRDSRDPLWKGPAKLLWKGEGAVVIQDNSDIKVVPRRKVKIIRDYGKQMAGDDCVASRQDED

In the case of `CC(C)(C)NC(=O)[C@@H]1C[C@@H]2CCCC[C@@H]2CN1C[C@@H](O)[C@H](Cc1ccccc1)NC(=O)[C@H](CC(N)=O)NC(=O)c1ccc2ccccc2n1`, the outcome in [1] was inactive.
As usually defined, the IC50 is the point on the concentration scale where inhibition reaches its midpoint. Take `O=C(O)C(=O)/C=C(\O)c1cn(Cc2ccc(F)cc2)c(=O)n(Cc2ccc(F)cc2)c1=O`: the IC50 was 3.9 µM in [2] and less than 0.7 µM in series [3].
The corresponding values for `O=C(O)C(=O)/C=C(\O)c1cn(Cc2ccccc2F)c(=O)n(Cc2ccccc2F)c1=O` are 4.1 µM and less than 0.6 µM.
On the same counts, the results for `O=C(O)C(=O)/C=C(\O)c1cn(Cc2ccccc2)c(=O)[nH]c1=O` are 10 µM and 0.5 µM.
As usually defined, the CC50 is the concentration that lowers cell viability or growth by half. For the compound `Cc1cn([C@H]2C[C@H](N=[N+]=[N-])[C@@H](CO)O2)c(=O)[nH]c1=O` [ZIDOVUDINE], the outcome in series [1] was Active. Besides, the CC50 in series [4] and in series [5] was more than 1 µM in each case. Besides, the concentration for half-maximal inhibition (IC50) stood at 0.00014 µM in series [4] and 0.00018 µM in series [5]. The selectivity ratio in [6] is more than 7140; in [7], more than 5560.
Usually IC90 stands for the concentration at which the effect reaches the 90% level. As for `O=C(O)C(=O)/C=C(\O)c1cn(Cc2ccccc2)c(=O)n(Cc2ccccc2)c1=O`, the outcome in series [1] was Active. Besides, the IC50 in series [2] was 3.7 µM; in series [3], 0.2 µM; in series [8] it was 0.05 µM; in series [9], less than 0.02 µM. Moreover, the CC50 in series [8] and in [9] was more than 200 µM in each case. Moreover, the CC90 in [8] and in [9] was more than 200 µM in each case. Also, the results for the IC90 in series [8] and in series [9] were 3.91 µM and 1.54 µM, respectively. Also, the outcome in series [10] was inactive. For the same compound, the figures for the selectivity ratio at 200 µM in series [11] and in series [12] were more than 10000 and more than 4000, respectively.
